Activity calls are given as the source filed them. The calls are words filed in the database; no cut-off is given here.
Assays:
Caspase-7 = molecular target: T1, Caspase-7 (Homo sapiens, UniProt P55210); test: Inhibition of human recombinant caspase-7 assessed as Ac-DEVD-AMC conversion to 7-amino-4-methylcoumarin incubated for 10 mins prior to substrate addition measured after 10 mins by spectrophotometric analysis
T1 sequence (P55210 whole entry): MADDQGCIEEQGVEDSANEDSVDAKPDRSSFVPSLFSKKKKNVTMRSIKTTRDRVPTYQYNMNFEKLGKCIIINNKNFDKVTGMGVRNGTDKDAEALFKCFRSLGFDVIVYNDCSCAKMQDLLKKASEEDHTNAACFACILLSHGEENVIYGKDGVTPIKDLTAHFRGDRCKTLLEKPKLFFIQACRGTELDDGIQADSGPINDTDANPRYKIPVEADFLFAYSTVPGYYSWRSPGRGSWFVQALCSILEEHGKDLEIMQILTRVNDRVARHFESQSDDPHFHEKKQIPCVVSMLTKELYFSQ
How it was run: (§1)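 Recombinant caspase diluted to 0.5 unit per assay (500 pmol substrate converted in 60 min), preincubated 10 min at 37 °C in reaction buffer with inhibitor in DMSO at single final concentrations spanning 5 pM to 500 μM. Peptide substrate then added (final 10 μM) and reacted 10 min. IC50 obtained by nonlinear regression.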

Caspase-1 (Homo sapiens) = molecular target: T2, Caspase-1 (Homo sapiens) (UniProt P29466); test: Inhibition of human recombinant caspase-1 assessed as Ac-YVAD-AMC conversion to 7-amino-4-methylcoumarin incubated for 10 mins prior to substrate addition measured after 10 mins by spectrophotometric analysis; how it was run: as §1
T2 sequence (whole entry): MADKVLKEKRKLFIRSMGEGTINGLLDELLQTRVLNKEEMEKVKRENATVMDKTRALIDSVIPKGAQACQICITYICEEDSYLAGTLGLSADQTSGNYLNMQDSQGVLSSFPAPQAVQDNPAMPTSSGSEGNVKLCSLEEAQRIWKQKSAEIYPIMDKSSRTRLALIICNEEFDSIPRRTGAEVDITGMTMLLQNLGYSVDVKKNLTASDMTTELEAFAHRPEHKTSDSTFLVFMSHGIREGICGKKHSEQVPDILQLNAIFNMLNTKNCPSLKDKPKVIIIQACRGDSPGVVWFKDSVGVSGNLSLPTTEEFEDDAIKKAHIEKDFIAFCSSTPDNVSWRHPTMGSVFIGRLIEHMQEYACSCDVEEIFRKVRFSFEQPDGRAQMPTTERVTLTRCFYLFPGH

Caspase-6 (Homo sapiens) = molecular target: T3, Caspase-6 (Homo sapiens) (UniProt P55212); test: Inhibition of human recombinant caspase-6 assessed as Ac-VEID-AMC conversion to 7-amino-4-methylcoumarin incubated for 10 mins prior to substrate addition measured after 10 mins by spectrophotometric analysis; how it was run: as §1
T3 sequence (whole entry): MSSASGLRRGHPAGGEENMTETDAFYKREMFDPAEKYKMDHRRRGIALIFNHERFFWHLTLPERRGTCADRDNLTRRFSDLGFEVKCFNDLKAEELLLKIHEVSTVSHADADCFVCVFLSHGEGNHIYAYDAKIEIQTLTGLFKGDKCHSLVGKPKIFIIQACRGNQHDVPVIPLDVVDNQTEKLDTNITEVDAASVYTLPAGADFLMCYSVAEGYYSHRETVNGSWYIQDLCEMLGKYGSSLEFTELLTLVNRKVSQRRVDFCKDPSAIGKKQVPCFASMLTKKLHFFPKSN

Caspase-3 = molecular target: T4, Caspase-3 (Homo sapiens, UniProt P42574); test: Inhibition of human recombinant caspase-3 assessed as Ac-DEVD-AMC conversion to 7-amino-4-methylcoumarin incubated for 10 mins prior to substrate addition measured after 10 mins by spectrophotometric analysis; how it was run: as §1
T4 sequence (P42574 whole entry): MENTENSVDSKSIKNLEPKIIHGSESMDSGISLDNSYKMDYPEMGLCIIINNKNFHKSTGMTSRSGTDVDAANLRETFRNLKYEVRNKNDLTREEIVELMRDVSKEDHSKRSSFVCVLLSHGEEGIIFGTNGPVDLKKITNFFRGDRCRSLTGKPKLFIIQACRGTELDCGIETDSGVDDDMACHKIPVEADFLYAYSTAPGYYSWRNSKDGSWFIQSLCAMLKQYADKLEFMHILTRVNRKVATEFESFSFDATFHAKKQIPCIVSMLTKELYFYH

Liver = test: Biodistribution in mouse liver at 9.8 MBq, iv after 6 mins by PET/CT analysis; format: ADME, organism-based; conditions: in vivo, 0.1 h
How it was run: (§2)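 Wild-type mice given tracer by tail vein injection through a pump-driven saline flush (300 μL/min) while PET list-mode acquisition started. CT-defined 3D volumes of interest over organs transferred to coregistered PET data. Uptake expressed as percentage injected dose: counts per mL in VOI divided by total counts in mouse, times 100% ID/mL.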

Kidney = test: Biodistribution in mouse kidney at 9.8 MBq, iv after 6 mins by PET/CT analysis; format: ADME, organism-based; conditions: in vivo, 0.1 h; how it was run: as §2
Lung = test: Biodistribution in mouse lung at 9.8 MBq, iv after 36 seconds by PET/CT analysis; format: ADME, organism-based; conditions: in vivo, 0.01 h; how it was run: as §2
Blood = test: Biodistribution in mouse blood at 9.8 MBq, iv up to 30 mins by PET/CT analysis; format: ADME, organism-based; conditions: in vivo, 0.5 h; how it was run: as §2
Mus musculus [1] = test: Biodistribution in mouse urinary bladder at 9.8 MBq, iv after 6 to 96 mins by PET/CT analysis; format: ADME, organism-based; conditions: in vivo; how it was run: as §2
Mus musculus [2] = test: Biodistribution in mouse gall bladder at 9.8 MBq, iv after 6 to 96 mins by PET/CT analysis; format: ADME, organism-based; conditions: in vivo; how it was run: as §2
Intestine = test: Biodistribution in mouse intestine at 9.8 MBq, iv after 6 to 96 mins by PET/CT analysis; format: ADME, organism-based; conditions: in vivo; how it was run: as §2
Heart = test: Biodistribution in mouse heart at 9.8 MBq, iv after 36 seconds by PET/CT analysis; format: ADME, organism-based; conditions: in vivo, 0.01 h; how it was run: as §2

IC50 (Caspase-7) [nM]	inhibition (Caspase-1 (Homo sapiens))	inhibition (Caspase-6 (Homo sapiens))	IC50 (Caspase-3) [nM]	Drug uptake (Liver) [%ID/ml]	Drug uptake (Kidney) [%ID/ml]	Drug uptake (Lung) [%ID/ml]	Drug uptake (Blood)	Drug uptake (Mus musculus [1])	Drug uptake (Mus musculus [2])	Drug uptake (Intestine)	Drug uptake (Heart) [%ID/ml]	SMILES
0.951	Active	Active	11.8									COC[C@@H]1CCCN1S(=O)(=O)c1ccc2c(c1)C(=O)C(=O)N2CC[C@H](F)CO
27	Active	Active	23.3									COC[C@@H]1CCCN1S(=O)(=O)c1ccc2c(c1)C(=O)C(=O)N2CC[C@H](O)CF
296	Active	Active	25.9									COC[C@@H]1CCCN1S(=O)(=O)c1ccc2c(c1)C(=O)C(=O)N2CC[C@@H](O)CF
128	Active	Active	187									COC[C@@H]1CCCN1S(=O)(=O)c1ccc2c(c1)C(=O)C(=O)N2CC[C@@H](O)CO
				12	5.2	3	Active	Active	Active	Active	3.6	COC[C@@H]1CCCN1S(=O)(=O)c1ccc2c(c1)C(=O)C(=O)N2CC[C@@H](O)C[18F]
71	Active	Active	56									COC[C@@H]1CCCN1S(=O)(=O)c1ccc2c(c1)C(=O)C(=O)N2CC[C@@H](F)CO
103	Active	Active	106									COC[C@@H]1CCCN1S(=O)(=O)c1ccc2c(c1)C(=O)C(=O)N2CC[C@H](O)CO

From ChEMBL document CHEMBL2380291, “Synthesis, 18F-radiolabeling, and in vivo biodistribution studies of N-fluorohydroxybutyl isatin sulfonamides using positron emission tomography” (J Med Chem, 2013)
